Experimental findings from ChEMBL document CHEMBL1137696, “Preparation and in vitro evaluation of benzylsulfanyl benzoxazole derivatives as potential antituberculosis agents” (2009) are described below.

What all share (assay type): functional
Experiment [1] has as its system Mycobacterium tuberculosis. The experiment is described as follows: Antimycobacterial activity against multidrug-resistant Mycobacterium tuberculosis 550/04 after 14 days by micromethod. To be noted: 550/04, 336 h. The procedure, abridged:
(§1)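 MIC by micromethod in Šula semisynthetic medium. Compounds added as DMSO solutions at 1000, 500, 250, 125, 62, 32, 16, 8, 4 and 2 µmol/L. Incubated at 37 °C and read at 14 and 21 days. MIC taken as the lowest concentration that inhibited mycobacterial growth, expressed in µmol/L. INH run as standard. Strains from CNCTC.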

The subject of experiment [2] is Mycobacterium tuberculosis. The experiment is described as follows: Antimycobacterial activity against multidrug-resistant Mycobacterium tuberculosis 550/04 after 21 days by micromethod. The note with it: 550/04, 504 h. The procedure, abridged: as §1
Experiment [3] has as its system Mycobacterium tuberculosis. The experiment is described as follows: Antimycobacterial activity against multidrug-resistant Mycobacterium tuberculosis 4977/03 after 14 days by micromethod. To be noted: 4977/03, 336 h. The procedure, abridged:
as §1

The subject of experiment [4] is Mycobacterium tuberculosis. The experiment is described as follows: Antimycobacterial activity against multidrug-resistant Mycobacterium tuberculosis 7357/98 after 14 days by micromethod. To be noted: 7357/98, 336 h. In outline: as §1
In experiment [5] the test system is Mycobacterium tuberculosis. Nature of the experiment: Antimycobacterial activity against isoniazid and streptomycin-resistant Mycobacterium tuberculosis 4166/04 after 14 days by micromethod. The note with it: 4166/04, 336 h. The procedure, abridged:
as §1

Experiment [6] relates to Mycobacterium tuberculosis. The experiment is described as follows: Antimycobacterial activity against multidrug-resistant Mycobacterium tuberculosis 7357/98 after 21 days by micromethod. To be noted: 7357/98, 504 h. In outline: as §1
For experiment [7], the system named is Mycobacterium tuberculosis. The experiment is described as follows: Antimycobacterial activity against multidrug-resistant Mycobacterium tuberculosis 4977/03 after 21 days by micromethod. To be noted: 4977/03, 504 h. In outline:
as §1

In experiment [8] the test system is Mycobacterium tuberculosis. Nature of the experiment: Antimycobacterial activity against isoniazid and streptomycin-resistant Mycobacterium tuberculosis 4166/04 after 21 days by micromethod. To be noted: 4166/04, 504 h. In outline:
as §1

≈ marks a conversion by molar mass, not a printed value.

On to `NC(=S)c1ccc(CSc2nc3ccccc3o2)cc1`, for which the MIC in experiment [1] came out at 8 µM (≈ 2.4 µg/mL); in experiment [2] it was 16 µM (≈ 4.81 µg/mL); in experiment [3] it was 32 µM (≈ 9.61 µg/mL); in experiment [4], 32 µM (≈ 9.61 µg/mL); in experiment [5], 8 µM (≈ 2.4 µg/mL); in experiment [6], 32 µM (≈ 9.61 µg/mL). Moreover, the MIC in experiment [7] came to 32 µM (≈ 9.61 µg/mL); in experiment [8] it was 16 µM (≈ 4.81 µg/mL).
For the compound `O=[N+]([O-])c1cc(CSc2nc3ccccc3o2)cc([N+](=O)[O-])c1`, the MIC is 2 µM (≈ 0.663 µg/mL) in experiment [1]; 4 µM (≈ 1.33 µg/mL) in experiment [2]; 2 µM (≈ 0.663 µg/mL) in experiment [3]; 4 µM (≈ 1.33 µg/mL) in experiment [4]; 2 µM (≈ 0.663 µg/mL) in experiment [5]; 4 µM (≈ 1.33 µg/mL) in experiment [6]. In addition, the MIC came out at 2 µM (≈ 0.663 µg/mL) in experiment [7] and 4 µM (≈ 1.33 µg/mL) in experiment [8].

Broadly, the MIC is the lowest concentration found to suppress growth. High values mean a less susceptible organism, low ones a more susceptible organism.
